Laboratory results as given in ChEMBL document CHEMBL1143077, “Synthesis of 2-[3-(7-Chloro-quinolin-4-ylamino)-alkyl]-1-(substituted phenyl)-2,3,4,9-tetrahydro-1H-beta-carbolines as a new class of antimalarial agents” (2008).
In brackets after ≈: the same amount, converted by molar mass.

Test system: Plasmodium falciparum
Assay: Antimalarial activity against chloroquine-sensitive Plasmodium falciparum NF54 after 36-40 hrs
Format: functional
How it was run: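 Rieckmann microassay: NF-54 kept in RPMI-1640 with 25 mM HEPES, 1% D-glucose, 0.23% sodium bicarbonate, 10% heat-inactivated human serum. Ring stage obtained by 5% D-sorbitol synchronization; ~1% parasitemia, 3% haematocrit. Compound 0.25–50 µg/ml, duplicate wells, 37 °C in candle jar. Giemsa smears scored microscopically; MIC taken as lowest concentration blocking full maturation to schizonts.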

Row | SMILES | MIC
1 | COC(=O)[C@H]1Cc2c([nH]c3ccccc23)[C@H](c2ccc(C(C)C)cc2)N1CCCNc1ccnc2cc(Cl)ccc12 | 0.22 µM (≈ 0.125 µg/mL)
2 | COC(=O)[C@H]1Cc2c([nH]c3ccccc23)[C@H](c2ccc(SC)cc2)N1CCCNc1ccnc2cc(Cl)ccc12 | 17.5 µM (≈ 10 µg/mL)
3 | COC(=O)[C@@H]1Cc2c([nH]c3ccccc23)[C@H](c2ccc(C(C)C)cc2)N1CCCNc1ccnc2cc(Cl)ccc12 | 0.22 µM (≈ 0.125 µg/mL)
4 | COC(=O)[C@@H]1Cc2c([nH]c3ccccc23)[C@@H](c2ccc(C(C)C)cc2)N1CCNc1ccnc2cc(Cl)ccc12 | 18.1 µM (≈ 10 µg/mL)
5 | COC(=O)[C@@H]1Cc2c([nH]c3ccccc23)[C@H](c2ccc(C(C)C)cc2)N1CCNc1ccnc2cc(Cl)ccc12 | 18.1 µM (≈ 10 µg/mL)
6 | COC(=O)[C@@H]1Cc2c([nH]c3ccccc23)[C@@H](c2ccc(C(C)C)cc2)N1CCCNc1ccnc2cc(Cl)ccc12 | 0.05 µM (≈ 0.0284 µg/mL)
7 | COC(=O)[C@H]1Cc2c([nH]c3ccccc23)[C@H](c2ccc(Cl)cc2)N1CCCNc1ccnc2cc(Cl)ccc12 | 1.79 µM (≈ 1 µg/mL)
8 | COC(=O)[C@@H]1Cc2c([nH]c3ccccc23)[C@@H](c2ccc(C)cc2)N1CCCNc1ccnc2cc(Cl)ccc12 | 0.06 µM (≈ 0.0323 µg/mL)
9 | COC(=O)[C@H]1Cc2c([nH]c3ccccc23)[C@@H](c2ccc(C(C)C)cc2)N1CCCNc1ccnc2cc(Cl)ccc12 | 0.22 µM (≈ 0.125 µg/mL)
10 | COC(=O)[C@@H]1Cc2c([nH]c3ccccc23)[C@H](c2ccc(OC)cc2)N1CCCNc1ccnc2cc(Cl)ccc12 | 3.61 µM (≈ 2 µg/mL)
11 | CCc1ccc([C@@H]2c3[nH]c4ccccc4c3C[C@H](C(=O)OC)N2CCCNc2ccnc3cc(Cl)ccc23)cc1 | 0.11 µM (≈ 0.0608 µg/mL)
12 | COC(=O)[C@H]1Cc2c([nH]c3ccccc23)[C@H](c2ccc(C)cc2)N1CCNc1ccnc2cc(Cl)ccc12 | 19.1 µM (≈ 10 µg/mL)
13 | COC(=O)[C@H]1Cc2c([nH]c3ccccc23)[C@@H](c2ccc(OC)cc2)N1CCCNc1ccnc2cc(Cl)ccc12 | 3.61 µM (≈ 2 µg/mL)
14 | COC(=O)[C@H]1Cc2c([nH]c3ccccc23)[C@@H](c2ccc(C(C)C)cc2)N1CCNc1ccnc2cc(Cl)ccc12 | 18.1 µM (≈ 10 µg/mL)
15 | COC(=O)[C@@H]1Cc2c([nH]c3ccccc23)[C@H](c2ccc(Cl)cc2)N1CCCNc1ccnc2cc(Cl)ccc12 | 3.58 µM (≈ 2 µg/mL)
16 | COC(=O)[C@@H]1Cc2c([nH]c3ccccc23)[C@H](c2cc(OC)c(OC)c(OC)c2)N1CCCNc1ccnc2cc(Cl)ccc12 | 16.3 µM (≈ 10 µg/mL)
17 | COC(=O)[C@H]1Cc2c([nH]c3ccccc23)[C@H](c2cc(OC)c(OC)c(OC)c2)N1CCCNc1ccnc2cc(Cl)ccc12 | 16.3 µM (≈ 10 µg/mL)
18 | COC(=O)[C@@H]1Cc2c([nH]c3ccccc23)[C@@H](c2ccc(OC)cc2)N1CCCNc1ccnc2cc(Cl)ccc12 | 3.61 µM (≈ 2 µg/mL)
19 | COC(=O)[C@H]1Cc2c([nH]c3ccccc23)[C@H](c2ccc(C)cc2)N1CCCNc1ccnc2cc(Cl)ccc12 | 0.46 µM (≈ 0.248 µg/mL)
20 | COC(=O)[C@H]1Cc2c([nH]c3ccccc23)[C@H](c2ccc(OC)cc2)N1CCCNc1ccnc2cc(Cl)ccc12 | 18.1 µM (≈ 10 µg/mL)
21 | COC(=O)[C@H]1Cc2c([nH]c3ccccc23)[C@H](c2ccc(Br)cc2)N1CCCNc1ccnc2cc(Cl)ccc12 | 16.6 µM (≈ 10 µg/mL)
22 | COC(=O)[C@@H]1Cc2c([nH]c3ccccc23)[C@H](c2ccc(SC)cc2)N1CCCNc1ccnc2cc(Cl)ccc12 | 17.5 µM (≈ 10 µg/mL)
23 | COC(=O)[C@H]1Cc2c([nH]c3ccccc23)[C@H](c2ccc(C(C)C)cc2)N1CCNc1ccnc2cc(Cl)ccc12 | 18.1 µM (≈ 10 µg/mL)
24 | CCN(CC)CCCC(C)Nc1ccnc2cc(Cl)ccc12 (centres undefined) [CHLOROQUINE] | 0.391 µM (≈ 0.125 µg/mL)
